Converted amounts (≈) assume the structure as drawn.
Tests used:
[1] = Tmax in Beagle dog at 5.2 mg/kg, po; format: ADME, organism-based, Canis lupus familiaris; details: in vivo
[2] = Permeability across apical to basolateral side in human Caco2 cells at 3 uM; format: ADME, cell-based; details: Caco-2, read-out: permeability
Procedure, shortened: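 Caco-2 monolayer permeability at 3 µM, apical-to-basolateral and basolateral-to-apical, reported in nm/sec.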

[3] = Oral bioavailability in Beagle dog at 5.2 mg/kg; format: ADME, organism-based, Canis lupus familiaris; details: in vivo
Procedure, shortened: (§1)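 Single IV (about 1 mg/kg) and oral (about 5 mg/kg) doses in rat, cynomolgus monkey and dog; CL, t1/2, Vss, Cmax, tmax, AUC and oral bioavailability F derived from plasma concentration-time data.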

[4] = Volume of distribution at steady state in Sprague-Dawley rat at 0.87 mg/kg, iv; format: ADME, organism-based; details: in vivo, read-out: Vdss
CHO = assay: Genotoxicity in CHO cells at 1.4 mM after 3 hrs in presence of metabolic activators by micronucleus assay; format: toxicity, cell-based, Cricetulus griseus; details: chinese hamster, 1400 µM
Procedure, shortened: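 Cytokinesis-blocked micronucleus test in cultured CHO cells: up to 1.4 mM (500 µg/mL) for 3 h with metabolic activation, or up to 0.36 mM for 22.5 h without activation.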

[5] = Protein binding in dog plasma; format: ADME, cell-free, Canis lupus familiaris; details: read-out: PPB (converted)
[6] = AUC in Beagle dog at 5.2 mg/kg, po; format: ADME, organism-based, Canis lupus familiaris; details: in vivo; procedure, shortened: as §1
Cytochrome P450 3A4 = Cytochrome P450 3A4 (Homo sapiens, UniProt P08684); assay: Inhibition of human CYP3A4; format: ADME
[7] = Ssolubility of the compound at pH 7.3; format: physicochemical; details: buffer
[8] = Clearance in Sprague-Dawley rat at 0.87 mg/kg, iv; format: ADME, organism-based; details: in vivo; procedure, shortened: as §1
Homo sapiens [9] = assay: Toxicity in normal healthy human at 200 to 1200 mg, po, administered as single dose; format: organism-based; details: in vivo
Procedure, shortened: (§2)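 Human subjects received single oral doses of 200, 600, 800 or 1200 mg and were monitored for clinically significant adverse events.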

[10] = Drug metabolism in rat liver microsomes assessed as CYP-mediated metabolism by measuring compound half life; format: ADME
Procedure, shortened: (§3)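 Microsomal stability with NADPH (CYP-dependent) in rat, cynomolgus, dog and human microsomes; half-life in min.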

[11] = Ssolubility of the compound at pH 2.3; format: physicochemical; details: buffer
Homo sapiens [12] = species on record: Homo sapiens; assay: Inhibition of human p-gp assessed as decrease in [3H]-digoxin transport at 10 uM
[13] = Half-life in Sprague-Dawley rat at 0.87 mg/kg, iv; format: ADME, organism-based; details: in vivo; procedure, shortened: as §1
[14] = Half-life in Beagle dog at 1 mg/kg, iv; format: ADME, organism-based, Canis lupus familiaris; details: in vivo; procedure, shortened: as §1
[15] = Half-life in cynomolgus monkey at 1 mg/kg, iv; format: ADME, organism-based, Macaca fascicularis; details: in vivo; procedure, shortened: as §1
Salmonella typhimurium [16] = assay: Genotoxicity in Salmonella typhimurium TA100 at =<5000 ug/plate in absence of metabolic activators by Ames test; format: toxicity, organism-based; details: salmonella enterica subsp. enterica serovar typhimurium
Procedure, shortened: (§4)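 Bacterial reverse mutation (Ames) test, Salmonella typhimurium TA98 and TA100, up to 5000 µg/plate, with and without metabolic activation.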

[17] = AUC in Sprague-Dawley rat at 4.4 mg/kg, po; format: ADME, organism-based; details: in vivo; procedure, shortened: as §1
Salmonella typhimurium [18] = assay: Genotoxicity in Salmonella typhimurium TA100 at =<5000 ug/plate in presence of metabolic activators by Ames test; format: toxicity, organism-based; details: salmonella enterica subsp. enterica serovar typhimurium; procedure, shortened: as §4
[19] = Drug metabolism in human microsomes assessed as CYP-mediated metabolism by measuring compound half life; format: ADME; procedure, shortened: as §3
Cytochrome P450 2C9 = Cytochrome P450 2C9 (Homo sapiens, UniProt P11712); assay: Inhibition of human CYP2C9; format: ADME
[20] = Solubility of the compound at pH 8.5; format: physicochemical; details: buffer
[21] = target: T1, Nuclear receptor subfamily 1 group I member 2 (Homo sapiens, UniProt O75469); assay: Transactivation of human PXR; format: ADME
T1 sequence (O75469 whole entry): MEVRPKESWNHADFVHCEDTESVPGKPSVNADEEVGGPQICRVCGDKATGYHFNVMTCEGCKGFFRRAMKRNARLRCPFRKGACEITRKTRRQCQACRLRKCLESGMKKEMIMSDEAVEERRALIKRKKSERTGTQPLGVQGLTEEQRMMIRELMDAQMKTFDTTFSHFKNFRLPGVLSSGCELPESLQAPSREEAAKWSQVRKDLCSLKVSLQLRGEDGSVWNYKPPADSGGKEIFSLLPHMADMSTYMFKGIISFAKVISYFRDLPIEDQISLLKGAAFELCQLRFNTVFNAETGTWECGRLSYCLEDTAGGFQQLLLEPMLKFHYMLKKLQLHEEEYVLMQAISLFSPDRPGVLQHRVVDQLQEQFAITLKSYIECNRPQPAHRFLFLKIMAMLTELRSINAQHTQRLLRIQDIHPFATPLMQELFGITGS
Procedure, shortened: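 Human PXR transactivation assay, with potency reported as EC20A and EC60A values.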

[22] = Cmax in Beagle dog at 5.2 mg/kg, po; format: ADME, organism-based, Canis lupus familiaris; parameters: dose 5.2 mg/kg, route oral; details: in vivo; procedure, shortened: as §1
Homo sapiens [23] = assay: Toxicity in normal healthy human assessed as occurence of adverse events at 200 to 1200 mg, po, administered as single dose; format: organism-based; details: in vivo; procedure, shortened: as §2
[24] = Volume of distribution at steady state in cynomolgus monkey at 1 mg/kg, iv; format: ADME, organism-based, Macaca fascicularis; details: in vivo, read-out: Vdss
[25] = Cmax in cynomolgus monkey at 5 mg/kg, po; format: ADME, organism-based, Macaca fascicularis; parameters: dose 5 mg/kg, route oral; details: in vivo; procedure, shortened: as §1

Sequence of Cytochrome P450 3A4 (P08684 whole entry): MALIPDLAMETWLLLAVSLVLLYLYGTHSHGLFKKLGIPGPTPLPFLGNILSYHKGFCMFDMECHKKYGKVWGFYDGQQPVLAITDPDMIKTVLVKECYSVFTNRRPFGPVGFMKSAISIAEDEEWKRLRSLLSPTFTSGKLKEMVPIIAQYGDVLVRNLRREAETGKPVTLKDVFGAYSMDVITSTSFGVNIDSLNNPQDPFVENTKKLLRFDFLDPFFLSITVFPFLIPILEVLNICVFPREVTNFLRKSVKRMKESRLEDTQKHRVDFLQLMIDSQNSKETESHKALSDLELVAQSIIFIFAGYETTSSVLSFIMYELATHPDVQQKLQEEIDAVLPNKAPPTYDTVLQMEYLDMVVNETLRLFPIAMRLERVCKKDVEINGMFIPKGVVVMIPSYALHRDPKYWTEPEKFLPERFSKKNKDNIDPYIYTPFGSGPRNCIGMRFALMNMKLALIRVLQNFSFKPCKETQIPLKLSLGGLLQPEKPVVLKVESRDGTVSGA
Sequence of Cytochrome P450 2C9 (P11712 whole entry): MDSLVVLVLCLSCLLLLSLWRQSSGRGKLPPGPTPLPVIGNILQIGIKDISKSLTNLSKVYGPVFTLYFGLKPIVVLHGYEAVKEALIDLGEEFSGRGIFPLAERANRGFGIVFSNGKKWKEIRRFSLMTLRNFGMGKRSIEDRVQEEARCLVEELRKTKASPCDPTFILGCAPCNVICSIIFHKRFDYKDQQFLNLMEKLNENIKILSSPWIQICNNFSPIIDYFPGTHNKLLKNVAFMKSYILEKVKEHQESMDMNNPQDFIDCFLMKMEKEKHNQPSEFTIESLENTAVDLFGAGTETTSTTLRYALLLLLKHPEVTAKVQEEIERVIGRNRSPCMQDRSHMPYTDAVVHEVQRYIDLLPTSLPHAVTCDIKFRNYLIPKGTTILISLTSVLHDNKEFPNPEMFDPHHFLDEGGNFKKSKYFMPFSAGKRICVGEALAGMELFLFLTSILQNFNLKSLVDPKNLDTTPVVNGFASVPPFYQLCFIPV

What does the source list for CC1(C)OCCn2c1nc(C(=O)NCc1ccc(F)cc1)c(O)c2=O?
Tmax [1]: 15 min; Papp A→B at 3 µM [2]: 33.4 ×10⁻⁶ cm/s; bioavailability [3]: 129%; Vd [4]: 0.86 L/kg; Activity (CHO): Non-Toxic; fraction unbound [5]: 0.015; AUC [6]: 162 µM·h; IC50 (Cytochrome P450 3A4): > 40 µM; solubility [7]: 63 µg/mL (≈ 181 µM); clearance [8]: 9.7 mL/min/kg; Activity (Homo sapiens [9]): Non-Toxic; half-life [10]: > 120 min; solubility [11]: 9 µg/mL (≈ 25.9 µM); inhibition (Homo sapiens [12]): 5%; half-life [13]: 240 min; half-life [14]: 360 min; half-life [15]: 390 min; Activity (Salmonella typhimurium [16]): Non-Toxic; AUC [17]: 19.1 µM·h; Activity (Salmonella typhimurium [18]): Non-Toxic; half-life [19]: 110 min; IC50 (Cytochrome P450 2C9): > 40 µM; solubility [20]: 234 µg/mL (≈ 674 µM); EC50 [21]: > 50 µM; EC20 ([21]; human): > 50 µM; EC60 ([21]; human): > 50 µM; Cmax [22]: 72.8 µM; Activity (Homo sapiens [23]): Non-Toxic; Vd [24]: 0.87 L/kg; Cmax [25]: 6.12 µM

Source: ChEMBL document CHEMBL4118197, “The discovery and preclinical evaluation of BMS-707035, a potent HIV-1 integrase strand transfer inhibitor” (Bioorg Med Chem Lett, 2018)
